We go through 4 compounds from ChEMBL document CHEMBL5252636, “Host-guest binding of tetracationic cyclophanes to photodynamic agents inhibits posttreatment phototoxicity and maintains antitumour efficacy” (RSC Med Chem, 2023).

Usually solubility stands for the dissolved amount per volume that the medium holds. A higher solubility goes with a readily soluble substance.

A short description of data set [1]: Water solubility of compound. It counts as physicochemical.
Data set [2] can be described thus: Phototoxicity in laser irradiated BALB/c mouse implanted with mouse B16-F10 cells assessed as pathological changes in skin at 4 mg/kg, followed by sunlight irradiation for 0.5 hr and measured on day 3 by H and E staining based analysis. As to conditions: in vivo.
Data set [3] has as its system B16-F10. Description: Antitumor activity against mouse B16-F10 cells implanted BALB/c mouse assessed as reduction in size at 4 mg/kg.
A short description of data set [4]: Phototoxicity in laser irradiated BALB/c mouse implanted with mouse B16-F10 cells assessed as pathological changes in kidney at 4 mg/kg, sc administered for 3 days followed by sunlight irradiation for 0.5 hr and […] by H and E staining based analysis. It counts as toxicity, organism-based. As to conditions: in vivo, iv, in the assay text read “iv administered” for “sc administered”. The essentials:
(§1)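 Female nude BALB/c mice, 7–8 weeks old, received 1×10^5 B16F10 cells s.c. on the right front back (n=8). At ~20 mm³, mice got Photofrin 4.0 mg/kg i.v. and were kept dark for 24 h. Tumours were then lit with a 635 nm laser (145 mW/cm², 7 min), followed within 30 min by compound 4.0 mg/kg i.v. On day 3 came a solar simulator (100 mW/cm², 30 min). Tumour volume (L×W²/2) was measured daily, skin imaged every 2 days, and H&E done on day 13.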

A short description of data set [5]: Phototoxicity in laser irradiated BALB/c mouse implanted with mouse B16-F10 cells assessed as pathological changes in lung at 4 mg/kg, followed by sunlight irradiation for 0.5 hr and measured on day 3 by H and E staining based analysis. As to conditions: in vivo.
Data set [6] is described as follows: Phototoxicity in laser irradiated BALB/c mouse implanted with mouse B16-F10 cells at 2 mg/kg, followed by sunlight irradiation for 24 hr. As to conditions: in vivo, 96 h.
Data set [7] can be described thus: Phototoxicity in laser irradiated BALB/c mouse implanted with mouse B16-F10 cells assessed as skin injury at 4 mg/kg, followed by sunlight irradiation for 0.5 hr and measured on day 11. As to conditions: in vivo, 264 h.
Data set [8] deals with B16-F10. Description: Antitumor activity against mouse B16-F10 cells implanted BALB/c mouse assessed as increase in tumor cell apoptosis at 4 mg/kg, iv by tunel staining based immunohistochemical analysis.
Data set [9] can be described thus: Phototoxicity in laser irradiated BALB/c mouse implanted with mouse B16-F10 cells assessed as hair follicle enlargement at 4 mg/kg, sc administered for 3 days followed by sunlight irradiation for 0.5 hr and […] by H and E staining based analysis. It counts as toxicity, organism-based. As to conditions: in vivo, iv, in the assay text read “iv administered” for “sc administered”. In a few lines: as §1

A further data set relates to L02. Description: Cytotoxicity against human L02 cells assessed as reduction in cell viability up to 100 microg/ml incubated for 24 hrs by MTT assay. It counts as toxicity, cell-based. As to conditions: l02, 24 h, up to 100 µg/mL, in the assay text read “CCK-8 assay” for “MTT assay”. In a few lines: (§2)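 CCK-8 viability assay. H9C2 cells were grown in DMEM with 10% FBS, and L02 cells in 1640 medium with 20% FBS, both at 37 °C in 5% CO₂. Cells were seeded at 1×10^4 per well, allowed to adhere for 24 h, then exposed to 0–100 µg/mL for 24 h. CCK-8 was added for 1 h and A450 read. Viability is expressed as % of untreated cells; six independent experiments.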
A general note: Tetrazolium assays rely on reduction of a dye to a coloured formazan, in cell work by metabolically active cells.

Data set [10] is described as follows: Hemolytic activity in rat RBC assessed as hemolysis up to 100 microg/ml measured after 1 hr. It counts as toxicity, cell-based, Erythrocyte. As to conditions: red blood cells, up to 100 µg/mL, read-out: Activity. In a few lines: (§3)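 Erythrocytes from Sprague Dawley rat or human O-type were used as a 5% (v/v) suspension in normal saline. They were incubated with compound (final 0–100 µg/mL) at 37 °C for 1 h, then centrifuged at 3000 rpm for 10 min at 4 °C. Hemoglobin in the supernatant was read at 545 nm. Saline served as 0% and deionized water as 100% hemolysis.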

Data set [11] can be described thus: Hemolytic activity in human RBC assessed as hemolysis up to 100 microg/ml measured after 1 hr. As to conditions: red blood cells, up to 100 µg/mL, read-out: Activity. It counts as toxicity, cell-based, Erythrocyte. The essentials:
as §3

For another data set, the system named is H9c2. Briefly: Cytotoxicity against rat H9c2 cells assessed as reduction in cell viability up to 100 microg/ml incubated for 24 hrs by MTT assay. It counts as toxicity, cell-based. As to conditions: h9c2, 24 h, up to 100 µg/mL, in the assay text read “CCK-8 assay” for “MTT assay”. The essentials:
as §2

The nature of data set [12]: Phototoxicity in laser irradiated BALB/c mouse implanted with mouse B16-F10 cells assessed as increase in tumor volume at 4 mg/kg, followed by sunlight irradiation for 0.5 hr and measured on day 13. As to conditions: in vivo, 312 h.
Data set [13] can be described thus: Phototoxicity in laser irradiated BALB/c mouse implanted with mouse B16-F10 cells at 2 mg/kg, followed by sunlight irradiation for 24 hr in presence of dopamine. As to conditions: in vivo, 96 h.
Data set [14] is described as follows: Phototoxicity in laser irradiated BALB/c mouse implanted with mouse B16-F10 cells assessed as epidermal thickening at 4 mg/kg, sc administered for 3 days followed by sunlight irradiation for 0.5 hr and […] by H and E staining based analysis. It counts as toxicity, organism-based. As to conditions: in vivo, iv, in the assay text read “iv administered” for “sc administered”. In a few lines:
as §1

Active and inactive are the calls of the source. The calls are words filed in the database; no cut-off is given here.

As for `C[n+]1ccc(-c2ccc3cc(-c4cc[n+](C)cc4)ccc3c2)cc1.[Cl-].[Cl-]`, in data set [1], the solubility turned out to be 3.5 mM.
`C[n+]1ccc(-c2ccc(-c3cc[n+](C)cc3)c3ccccc23)cc1.[Cl-].[Cl-]` returned a solubility in data set [1] of 13.1 mM.
The same measure, in the same setting: then `C[n+]1ccc(-c2cccc3c(-c4cc[n+](C)cc4)cccc23)cc1.[Cl-].[Cl-]`, with 20.7 mM.
As for `[Cl-].[Cl-].[Cl-].[Cl-].c1cc2ccc1C[n+]1ccc(cc1)-c1ccc3cc(ccc3c1)-c1cc[n+](cc1)Cc1ccc(cc1)C[n+]1ccc(cc1)-c1ccc3cc(ccc3c1)-c1cc[n+](cc1)C2`, the Activity in data set [2] is 67%; with B16-F10 [3], 26 mm3; in data set [4], 66%; in [5] it was 41%; in data set [6] it was “Non-Toxic”; in data set [7], “Non-Toxic”. Also, the Activity result in [9] is on record as “Non-Toxic”; in the data set with L02 it was “>= 90%”; with H9c2 it was “>= 90%”; in data set [12], 1344 mm3; in data set [13], “Non-Toxic”; in [14], “Non-Toxic”. For the same compound, in the data set with B16-F10 [8], the result was Active. The hemolysis at 1 h in [10] and in data set [11] was no more than 5% in each case.
